One block for each molecule: values may come before it. The source made the active and inactive calls. The rule behind the calls is not given here.
What was measured:
[1] = target: Programmed cell death protein 1/Programmed cell death 1 ligand 1 (Homo sapiens, UniProt Q9NZQ7); test: Inhibition of human PD-1/PD-L1 interaction assessed as blockade activity incubated for 15 mins by HTRF assay; type: protein-complex assay
In short: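 Tag1-PD-L1 and Tag2-PD-1 proteins preincubated with compound (0.1 nM to 10 μM, triplicate) 15 min at room temperature, then anti-Tag1-Eu³⁺/anti-Tag2-XL665 added for 2 h at room temperature. Excitation 337 nm, emission 665 and […]. Signal taken as 665/615 ratio ×10 000; IC50 fitted from inhibition rates.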

[2] = tested on: Jurkat; test: Cytotoxicity against human Jurkat cells expressing PD-1/NFAT/Luc assessed as inhibition of cell viability at 10 uM incubated for 24 hrs by CCK8 assay; type: functional, cell-based
In short: (§1)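 PD-1⁺/NFAT-luc/Jurkat cells seeded at 20 000 per well, treated with compound in medium with 1% final DMSO for 24 h. CCK8 added for 4 h, then absorbance read.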

[3] = tested on: MC-38; test: Cytotoxicity against mouse MC38 cells assessed as inhibition of cell viability at 10 uM incubated for 24 hrs by MTT assay; type: functional, cell-based
In short: (§2)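 PD-L1⁺/aAPC/CHO-K1 cells (2000/well) or MC38 cells (5000/well) allowed to adhere for 12 h, then exposed to compound in medium with 1% final DMSO for 24 h. MTT added for 4 h, medium replaced with DMSO, absorbance read.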

[4] = tested on: CHO-K1; test: Cytotoxicity against CHO-K1 cells expressing PD-L1/aAPC assessed as inhibition of cell viability at 10 uM incubated for 24 hrs by MTT assay; type: functional, cell-based; settings: Cricetulus griseus; in short: as §2
[5] = tested on: Jurkat; test: Cytotoxicity against human Jurkat cells expressing PD-1/NFAT/Luc assessed as inhibition of cell viability at 0.1 to 10 uM incubated for 24 hrs by CCK8 assay; type: functional, cell-based; settings: dose 0.1-10 µM; in short: as §1
[6] = Tmax in Sprague-Dawley rat at 10 mg/kg, po measured upto 24 hrs by LC-MS analysis; type: ADME, organism-based; settings: in vivo
In short: (§3)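 Male Sprague-Dawley rats or C57BL/6 mice fasted 12 h before dosing, given oral (po) or intravenous (iv) doses. Plasma levels measured by LC-MS. Parameters reported as mean ± SEM, n = 3.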

[7] = AUC (0 to t) in Sprague-Dawley rat at 10 mg/kg, po measured upto 24 hrs by LC-MS analysis; type: ADME, organism-based; parameters: route oral, dose 10 mg/kg, time <=24; settings: in vivo
In short: (§4)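 Male animals fasted 12 h before dosing. Plasma levels measured by LC-MS, with the prodrug quantified as the parent acid. Mean ± SEM, n = 3.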

[8] = target: Programmed cell death protein 1 (Homo sapiens) (UniProt Q15116); test: Binding affinity to human PD-1 assessed as dissociation constant by surface plasmon resonance analysis
In short: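 His-tagged human PD-L1 IgV or Fc-tagged human PD-1 IgV immobilized on a CM5 chip by amine coupling in 10 mM sodium acetate, pH 4.5. Compound serially diluted in PBS with 0.05% Tween 20 and 5% DMSO and flowed over the chip. KD fitted by instrument software, mean ± SEM of two to three independent experiments.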

[9] = Half life in Sprague-Dawley rat at 10 mg/kg, po measured upto 24 hrs by LC-MS analysis; type: ADME, organism-based; settings: in vivo; in short: as §4
[10] = Oral bioavailability in Sprague-Dawley rat at 10 mg/kg measured upto 24 hrs by LC-MS analysis; type: ADME, organism-based; settings: in vivo; in short: as §3
[11] = Cmax in Sprague-Dawley rat at 2 mg/kg, iv measured upto 24 hrs by LC-MS analysis; type: ADME, organism-based; parameters: route intravenous, dose 2 mg/kg, time <=24; settings: in vivo; in short: as §4
[12] = tested on: MC-38; test: Cytotoxicity against mouse MC38 cells assessed as inhibition of cell viability at 0.1 to 10 uM incubated for 24 hrs by MTT assay; type: functional, cell-based; settings: dose 0.1-10 µM; in short: as §2
[13] = target: Voltage-gated inwardly rectifying potassium channel KCNH2 (Homo sapiens, UniProt Q12809); test: Inhibition of human ERG
[14] = Half life in Sprague-Dawley rat at 2 mg/kg, iv measured upto 24 hrs by LC-MS analysis; type: ADME, organism-based; settings: in vivo; in short: as §4
[15] = Clearance in Sprague-Dawley rat at 2 mg/kg, iv measured upto 24 hrs by LC-MS analysis; type: ADME, organism-based; settings: in vivo; in short: as §4
[16] = AUC (0 to t) in Sprague-Dawley rat at 2 mg/kg, iv measured upto 24 hrs by LC-MS analysis; type: ADME, organism-based; parameters: route intravenous, dose 2 mg/kg, time <=24; settings: in vivo; in short: as §4
[17] = Cmax in Sprague-Dawley rat at 10 mg/kg, po measured upto 24 hrs by LC-MS analysis; type: ADME, organism-based; parameters: route oral, dose 10 mg/kg, time <=24; settings: in vivo; in short: as §4
[18] = tested on: CHO-K1; test: Cytotoxicity against CHO-K1 cells expressing PD-L1/aAPC assessed as inhibition of cell viability at 0.1 to 10 uM incubated for 24 hrs by MTT assay; type: functional, cell-based; settings: Cricetulus griseus, dose 0.1-10 µM; in short: as §2
[19] = target: Programmed cell death protein 1/Programmed cell death 1 ligand 1 (Homo sapiens) (UniProt Q15116+Q9NZQ7); settings: Jurkat, time 6.0 hrs
[20] = Tmax in Sprague-Dawley rat at 2 mg/kg, iv measured upto 24 hrs by LC-MS analysis; type: ADME, organism-based; settings: in vivo; in short: as §3

Programmed cell death protein 1/Programmed cell death 1 ligand 1, sequence (Q15116 whole entry): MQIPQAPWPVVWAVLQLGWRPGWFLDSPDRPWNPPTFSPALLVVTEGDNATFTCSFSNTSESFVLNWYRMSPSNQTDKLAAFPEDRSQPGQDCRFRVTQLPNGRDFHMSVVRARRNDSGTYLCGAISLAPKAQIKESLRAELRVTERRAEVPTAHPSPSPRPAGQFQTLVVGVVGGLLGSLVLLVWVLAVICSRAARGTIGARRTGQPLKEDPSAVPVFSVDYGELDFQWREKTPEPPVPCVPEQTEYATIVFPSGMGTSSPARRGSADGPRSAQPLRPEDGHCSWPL
Programmed cell death protein 1/Programmed cell death 1 ligand 1, sequence (Q9NZQ7 whole entry): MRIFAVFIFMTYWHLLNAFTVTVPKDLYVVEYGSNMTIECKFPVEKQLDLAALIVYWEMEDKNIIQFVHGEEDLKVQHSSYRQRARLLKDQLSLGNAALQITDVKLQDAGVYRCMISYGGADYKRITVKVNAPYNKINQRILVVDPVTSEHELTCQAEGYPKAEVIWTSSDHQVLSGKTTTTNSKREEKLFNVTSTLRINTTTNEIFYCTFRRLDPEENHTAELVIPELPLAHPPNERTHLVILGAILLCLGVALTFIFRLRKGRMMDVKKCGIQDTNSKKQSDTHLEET
Voltage-gated inwardly rectifying potassium channel KCNH2, sequence (Q12809 whole entry): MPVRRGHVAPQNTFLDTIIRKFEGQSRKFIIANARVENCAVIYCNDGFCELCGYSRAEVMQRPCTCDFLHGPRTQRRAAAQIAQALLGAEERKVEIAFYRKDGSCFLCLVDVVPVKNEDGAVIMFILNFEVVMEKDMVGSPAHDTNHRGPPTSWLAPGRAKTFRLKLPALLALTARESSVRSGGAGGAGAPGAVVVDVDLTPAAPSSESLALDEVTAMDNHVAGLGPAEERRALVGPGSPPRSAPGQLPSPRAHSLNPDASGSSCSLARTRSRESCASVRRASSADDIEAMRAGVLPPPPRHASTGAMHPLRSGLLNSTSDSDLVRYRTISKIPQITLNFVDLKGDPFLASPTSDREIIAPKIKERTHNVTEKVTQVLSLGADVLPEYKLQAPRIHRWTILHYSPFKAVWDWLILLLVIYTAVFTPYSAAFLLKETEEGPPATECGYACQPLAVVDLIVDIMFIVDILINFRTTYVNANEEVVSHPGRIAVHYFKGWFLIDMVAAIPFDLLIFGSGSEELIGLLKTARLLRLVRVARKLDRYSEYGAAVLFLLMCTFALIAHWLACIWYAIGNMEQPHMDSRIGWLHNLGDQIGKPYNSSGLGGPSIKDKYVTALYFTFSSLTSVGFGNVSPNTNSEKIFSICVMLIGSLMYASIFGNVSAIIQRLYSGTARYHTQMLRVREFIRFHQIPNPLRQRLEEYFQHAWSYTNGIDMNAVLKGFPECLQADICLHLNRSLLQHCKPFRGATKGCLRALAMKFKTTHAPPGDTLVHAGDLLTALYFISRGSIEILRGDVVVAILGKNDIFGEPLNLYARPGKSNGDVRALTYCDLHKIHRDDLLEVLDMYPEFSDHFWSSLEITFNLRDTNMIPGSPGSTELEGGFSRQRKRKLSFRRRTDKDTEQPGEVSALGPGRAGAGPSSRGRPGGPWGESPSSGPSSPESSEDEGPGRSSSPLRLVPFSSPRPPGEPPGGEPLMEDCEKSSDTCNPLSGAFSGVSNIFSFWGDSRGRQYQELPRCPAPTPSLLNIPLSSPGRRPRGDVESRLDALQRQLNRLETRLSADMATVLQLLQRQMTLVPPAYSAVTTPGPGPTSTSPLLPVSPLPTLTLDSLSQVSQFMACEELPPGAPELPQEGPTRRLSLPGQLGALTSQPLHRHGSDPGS
Programmed cell death protein 1 (Homo sapiens), sequence (Q15116 whole entry): as the sequence (Q15116 whole entry) above

Compound: O=C(O)C1CN(Cc2cc(Cl)c(OCc3cccc(-c4ccccc4)c3Br)cc2OCc2ccc3nonc3c2)C1
IC50 [1]: 52.3 nM

Compound: CN1CCN(Cc2cc(Cl)c(OCc3cccc(-c4ccccc4)c3Br)cc2OCc2ccc3nonc3c2)CC1
IC50 [1]: 3590 nM

Compound: O=C(O)[C@H]1C[C@@H](O)CN1Cc1cc(Cl)c(OCc2cccc(-c3ccccc3)c2Br)cc1OCc1ccc2nonc2c1
Activity [2]: Active | Activity [3]: Active | Activity [4]: Active | IC50 [1]: 24.3 nM

Compound: O=C(O)[C@@H](CO)NCc1cc(Cl)c(OCc2cccc(-c3cccc(Cl)c3)c2Br)cc1OCc1ccc2nonc2c1
IC50 [1]: 24.3 nM

Compound: OC[C@H](O)CNCc1cc(Cl)c(OCc2cccc(-c3ccccc3)c2Br)cc1OCc1ccc2nonc2c1
IC50 [1]: 14.6 nM

Compound: O=C(O)[C@@H](CO)NCc1cc(Cl)c(OCc2cccc(-c3cccc(OCCCO)c3)c2Br)cc1OCc1ccc2nonc2c1
IC50 [1]: 30.9 nM

Compound: CC(=O)NCCNCc1cc(Cl)c(OCc2cccc(-c3ccccc3)c2Br)cc1OCc1ccc2nonc2c1
IC50 [1]: 130 nM

Compound: Cc1c(COc2ccc(CN[C@H](CO)C(=O)O)c(OCc3ccc4nsnc4c3)c2)cccc1-c1ccccc1
IC50 [1]: 206 nM

Compound: OC1CCC(NCc2cc(Cl)c(OCc3cccc(-c4ccccc4)c3Br)cc2OCc2ccc3nonc3c2)CC1 (configuration not stated)
IC50 [1]: 57.2 nM

Tmax [6]: 2.33 h | AUC(0-t) at 24 h [7]: 15.2 ng·h/mL | half-life [9]: 4.17 h | bioavailability [10]: 0.35% | Cmax [11]: 2090 ng/mL | half-life [14]: 4.04 h | clearance [15]: 39.6 mL/min/kg | AUC(0-t) at 24 h [16]: 860 ng·h/mL | Cmax [17]: 4.46 ng/mL | Tmax [20]: 4.8 min
Compound: O=C(O)[C@@H](CO)NCc1cc(Cl)c(OCc2cccc(-c3ccccc3)c2Br)cc1OCc1ccc2nonc2c1
Activity [5]: inactive | Activity [8]: inactive | Activity [12]: inactive | IC50 [13]: > 30000 nM | Activity [18]: inactive | RLU [19]: 1.81

Compound: O=C(O)[C@@H](CO)NCc1cc(F)c(OCc2cccc(-c3ccccc3)c2Cl)cc1OCc1ccc2nonc2c1
IC50 [1]: 9.5 nM

Compound: Cc1c(COc2ccc(CN[C@H](CO)C(=O)O)c(OCc3cccc4nonc34)c2)cccc1-c1ccccc1
IC50 [1]: 2160 nM

Compound: O=C(O)[C@@H]1CCCCN1Cc1cc(Cl)c(OCc2cccc(-c3ccccc3)c2Br)cc1OCc1ccc2nonc2c1
IC50 [1]: 13.3 nM

Compound: O=C(O)[C@@H](CO)NCc1cc(Cl)c(OCc2cccc(-c3ccccc3)c2Cl)cc1OCc1ccc2nonc2c1
IC50 [1]: 3.3 nM

Compound: COc1cccc(-c2cccc(COc3cc(OCc4ccc5nonc5c4)c(CN[C@H](CO)C(=O)O)cc3Cl)c2Br)c1
IC50 [1]: 7.8 nM

Compound: O=S(=O)(O)CCNCc1cc(Cl)c(OCc2cccc(-c3ccccc3)c2Br)cc1OCc1ccc2nonc2c1
IC50 [1]: 26.9 nM

Compound: Cc1c(COc2ccc(CN[C@H](CO)C(=O)O)c(OCc3ccc4ccoc4c3)c2)cccc1-c1ccccc1
IC50 [1]: 2340 nM

Compound: O=C(O)[C@@H](CO)NCc1cc(Cl)c(OCc2cccc(-c3ccccc3)c2F)cc1OCc1ccc2nonc2c1
Activity [5]: inactive | Activity [12]: inactive | Activity [18]: inactive | IC50 [1]: 3.5 nM

Compound: COc1nc(OCc2cccc(-c3ccccc3)c2C)ccc1CNCCNC(C)=O
Activity [2]: Active | Activity [3]: Active | Activity [4]: Active

Compound: O=C(O)[C@@H](CO)NCc1cc(Cl)c(OCc2cccc(-c3ccc(F)cc3)c2Cl)cc1OCc1ccc2nonc2c1
IC50 [1]: 56.1 nM

Compound: O=C(O)[C@@H](CO)NCc1cc(Cl)c(OCc2cccc(-c3cccc(F)c3)c2Br)cc1OCc1ccc2nonc2c1
Activity [5]: inactive | Activity [12]: inactive | Activity [18]: inactive | IC50 [1]: 8.2 nM
